Screens (PubChem)
Sampled rows, rich in hits. Any-hit rate of the full collection: about 1.3%.
LYPLA1 inh – counter-screen for PME1 inhibitors: inhibitors of human LYPLA1; O75608; recombinant LYPLA1, FP-Rh probe fluorescence polarization; inhibition, % at 5.9 µM; actives 0.16% (n = 320,000); AID 2174;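 active means inhibition above the mean of all tested compounds plus 3 SD, set per campaign, cut at about 14% in these data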;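 further: inhibitors block serine hydrolase probe labeling of LYPLA1 so polarization falls; 0% = enzyme with DMSO and 100% = wells lacking LYPLA1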
PME-1 inh – blocks human protein phosphatase methylesterase 1 | Q9Y570 | recombinant PME-1, FP-Rh probe fluorescence polarization | inhibition, % at 5.9 µM | actives 0.53% (n = 320,000);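 active means inhibition above the campaign mean of all compounds plus 3 SD, cut at about 26% in these data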;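 further: competitive labeling of PME-1 active site by serine hydrolase directed probe; 0% = PME-1 with DMSO and 100% = wells lacking PME-1 enzyme; inhibitors block probe labeling so polarization falls and inhibition rises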
Target sequence (Q9Y570 whole entry, looked up): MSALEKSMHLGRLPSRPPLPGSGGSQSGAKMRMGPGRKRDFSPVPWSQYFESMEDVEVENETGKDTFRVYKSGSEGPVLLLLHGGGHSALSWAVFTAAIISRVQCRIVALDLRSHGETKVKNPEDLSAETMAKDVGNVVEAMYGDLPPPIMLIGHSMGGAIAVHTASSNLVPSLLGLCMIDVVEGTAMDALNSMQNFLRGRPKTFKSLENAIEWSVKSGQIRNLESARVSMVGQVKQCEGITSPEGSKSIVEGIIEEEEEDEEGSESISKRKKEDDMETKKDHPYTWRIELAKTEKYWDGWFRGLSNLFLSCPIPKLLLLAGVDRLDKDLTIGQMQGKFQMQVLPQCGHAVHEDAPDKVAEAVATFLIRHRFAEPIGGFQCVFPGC
Fam108B inh – counter-screen for RBBP9 inhibitors: inhibitors of mouse Fam108B. recombinant Fam108B, FP-Rh probe fluorescence polarization. inhibition, % at 9.51 µM. actives 0.33% (n = 300,000). AID 1947;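 active means inhibition above the screen mean inhibition plus 3 SD, computed separately per campaign, cut at about 18% in these data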;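 further: inhibitors lower polarization as less probe binds the enzyme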
LYPLA2 counter – blocks human lysophospholipase 2, a PME1 counter-screen. AID 2177. recombinant LYPLA2, FP-Rh probe fluorescence polarization. actives 0.38% (n = 320,000). inhibition, % at 5.9 µM. O95372;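 active means inhibition above the screen-wide mean plus 3 SD, limit set per campaign, cut at about 26% in these data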;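 further: 0% = LYPLA2 with DMSO and 100% = wells lacking LYPLA2 enzyme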
Target sequence (O95372 whole entry, looked up): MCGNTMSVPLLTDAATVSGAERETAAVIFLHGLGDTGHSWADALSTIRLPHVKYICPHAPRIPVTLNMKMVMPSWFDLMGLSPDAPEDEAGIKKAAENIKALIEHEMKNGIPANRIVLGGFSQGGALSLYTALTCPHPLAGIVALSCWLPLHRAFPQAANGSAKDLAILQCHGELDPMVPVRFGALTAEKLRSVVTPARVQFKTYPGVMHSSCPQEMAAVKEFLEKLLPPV
PAD4 FP inh – PAD4 (human) enzyme inhibition | actives 0.41% (n = 330,000) | Q9UM07 | AID 485272 | inhibition, % at 6.36 µM | recombinant PAD4, RCA probe fluorescence polarization;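 active means percent inhibition above a cutoff equal to the mean of all tested compounds plus 3 SD, cut at about 15% in these data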;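 further: 0% = PAD4 with RCA probe and DMSO and 100% = probe without PAD4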
RBBP9 inhibitor – blocks human serine hydrolase RBBP9; AID 1515; recombinant RBBP9, FP-Rh probe fluorescence polarization; inhibition, % at 7.94 µM; O75884; actives 0.2% (n = 220,000);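 active means inhibition above the campaign mean of all tested compounds plus 3 SD, cut at about 14% in these data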;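 further: plate controls were DMSO wells with RBBP9 for no effect and wells lacking RBBP9 protein for full effect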
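Test system – recombinant human RBBP9 · Input – RBBP9 2.5 µM in dispensing solution, pre-mixing · Medium – Tris buffer pH 8.0, NaCl, Pluronic · Schedule – preincubation 30 min plus labeling 45 min at 25 °C · Measured by – fluorescence polarization · Measure – % inhibition · Controls – DMSO and no-protein wells · Replicates – one well per compound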
Active calls of the source: *; / = no result shown.

SMILES	LYPLA1 inh	PME-1 inh	Fam108B inh	LYPLA2 counter	PAD4 FP inh	RBBP9 inhibitor
O=C(Nc1cccc2nsnc12)C1CC(=O)N(c2ccccc2)C1 (stereo not drawn)	-1	-2	1	1	-1	1
Cc1ccc(NC2=CC(=O)C(=O)c3ccccc32)cc1	3	15	12	3	39*	6
O=C1CCCCN1CCC(=O)N1CCCC(N2CCN(c3cccc(Cl)c3)CC2)C1 (stereo not drawn)	0	-1	-2	0	-2	/
CC(=O)c1ccc(-c2ccc(/C=C(/Sc3n[nH]c(C)n3)C(=O)O)o2)cc1	9	7	11	4	2	1
NNc1nc2cc3c(cc2s1)OCCO3	-1	39*	8	-3	-3	/
O=C(N/N=C/c1c(Cl)[nH]c2ccccc12)c1ccc2c(c1)OCCO2	-10	29*	5	-6	-3	-10
Cc1ccc(NC(=O)/C(C#N)=N/Nc2ccc(C(=O)O)cc2)c(C)c1	0	-5	-2	-4	-1	3
O=C(Nc1ccnn1C1CCN(C(=O)c2cccc(Cl)c2)CC1)C1CC1	-2	-6	-3	-9	-3	/
O=C(O)c1ccc(N/N=C/c2ccc(OC(=O)c3cccc(Cl)c3)cc2)cc1	-3	41*	3	41*	5	-1
O=C1C=C(NCCN2CCOCC2)C(=O)c2cnccc21	-4	12	12	2	41*	-6
COc1cc(/C=N\Nc2nc3ccccc3o2)cc(OC)c1OC	-1	29*	0	2	-5	-11
O=c1[nH]c(C2CCN(S(=O)(=O)c3ccc(C(F)(F)F)cc3)CC2)nc2c1nnn2Cc1ccc(F)cc1	-3	68*	-3	2	6	/
CC(C)S(=O)(=O)N1CCN(c2ccnc3cc(Cl)ccc23)CC1	1	2	-2	3	4	6
Cc1cc(C(=O)NCC(=O)OCC(=O)NCCc2ccccc2)ccc1[N+](=O)[O-]	1	-1	0	2	-1	-5
CC(C)N(Cc1ccccc1)C(=O)CN1C(=O)NC2(CCCCCC2)C1=O	0	-6	/	-5	2	/
CCc1ccc2nc(SCC(=O)N3CC(=O)Nc4ccccc43)c(C#N)cc2c1	-1	34*	-5	1	-27	-1
O=S(=O)(Nc1ccc(O)c2ccccc12)c1ccc(Br)cc1	-4	4	-1	-1	19*	/
COc1ccc(N2CCN(CCCNC(=O)CCCn3c(=O)[nH]c4ccsc4c3=O)CC2)cc1	0	6	1	5	1	-7
Cc1ccc2nsnc2c1NS(=O)(=O)c1c(C)ccc2nsnc12	0	31*	-3	4	-6	-6
Cc1cc(C(=O)O)ccc1N/C=C1\CCCC(C)C1=O (stereo not drawn)	2	-6	-6	1	-5	0
O=[N+]([O-])c1cccnc1Oc1ccc(F)cc1	5	-4	0	3	4	-3
Cc1cccc(NC(=O)COC(=O)c2cccc3c2C(=O)c2ccccc2C3=O)c1C	-4	41*	5	6	-2	-5
CCCN(CCC)C(=O)CC(c1ccccc1)c1ccco1 (stereo not drawn)	-1	0	0	0	-6	3
O=C(NCCCO)Nc1ccc2nc(-c3ccco3)c(-c3ccco3)nc2c1	-8	9	52*	4	7	8
O=C(Nc1ccc(Nc2ccncc2)cc1)c1ccc([N+](=O)[O-])cc1	2	4	3	7	-2	-3
SMILES	LYPLA1 inh	PME-1 inh	Fam108B inh	LYPLA2 counter	PAD4 FP inh	RBBP9 inhibitor
O=C(CN1C(=O)c2ccc(Br)cc2C1=O)NCC1CCCO1 (stereo not drawn)	1	-3	3	-8	0	/
CCOC(=O)CCc1c(C)nc(SCCCn2c(=O)[nH]c3ccccc32)c(C#N)c1C	2	26*	-4	7	-5	-4
O=C(/C=C/c1ccccc1)Nc1cc(S(=O)(=O)N2CCOCC2)ccc1N1CCCC1	0	2	2	4	-5	2
O=C1Nc2ccccc2C1=Nc1cccc([N+](=O)[O-])c1	2	0	-3	8	5	/
CN(C1=NS(=O)(=O)c2ccccc21)c1ccc(OC(=O)c2ccncc2)cc1	-3	0	1	2	-2	-8
Cn1nc(-c2ccccc2)c(N2CCCCC2)cc1=O	3	-2	-2	4	-2	4
COc1cc(OC)c(NC(=S)Nc2cc(Cl)cc(Cl)c2)cc1Cl	-14	9	21*	-10	-1	-6
COc1cc(/C=C2/CCCC(C(=O)C(F)(F)F)=C2O)ccc1O	2	-1	3	-1	-3	2
C/C(=N\NC(=O)c1cccc(N/N=C(\C)c2cc(O)ccc2O)c1)c1cc(O)ccc1O	-22	4	30*	-16	-11	4
CC1CCN(C(=O)c2ccc(SCc3ccccc3F)c([N+](=O)[O-])c2)CC1	10	3	4	34*	-1	-4
N#Cc1ccc(Nc2nc(-c3ccc(O)cc3O)cs2)cc1C(F)(F)F	-6	61*	/	8	-1	/
Cc1ccc(S(=O)(=O)N2CCCCC2)cc1NC(=O)COC(=O)c1ccc2c(c1)OCO2	-3	40*	-3	2	-2	-7
CCn1c(C)nc2cc(C(=O)NN=Cc3ccc([N+](=O)[O-])cc3)ccc21	/	/	/	/	1	/
CN(C)S(=O)(=O)n1cnc([C@@H]2[C@@H]3C(=O)OC[C@@H]3C[C@]23N=CN(Cc2ccccc2)C3=O)c1	0	-4	/	1	-2	/
COc1cc(/C=N/NC(=O)c2ccc(Cn3cc([N+](=O)[O-])cn3)o2)cc(Br)c1O	-2	0	0	-3	-8	0
O=C1C=C(Nc2ccc(O)cc2)C(=O)c2ccccc21	4	14	8	12	-15	7
COc1cc(NC(=O)C2CC(c3ccccc3Cl)=NO2)cc(OC)c1OC (stereo not drawn)	0	-2	5	3	6	/
CCCCn1c2ccccc2c2nnc(SCC(=O)NC3=NN=C(c4ccccc4)CS3)nc21	2	2	1	-1	21*	-11
O=C(CCCN1C(=O)c2cccc3cccc(c23)C1=O)Nc1ccon1	-2	1	2	-1	-1	7
Cc1cc(C(=O)COc2ccccc2C(N)=O)c(C)n1C	3	1	-4	7	10	5
O=C(c1cc2ccccc2o1)N1CCN(C/C=C/c2ccccc2)CC1	7	-3	-5	9	-5	/
COc1cc(/C=C2\CCC/C(=C\c3ccc(O)c(OC)c3)C2=O)ccc1O	-7	26*	14	-6	4	/
COc1ccc(/C=N/Nc2cc(C)nc(-n3nc(C)cc3C)n2)cc1	-3	33*	-2	-1	-1	-9
O=C(N/N=C/c1ccc2c(c1)OCO2)C(O)c1ccccc1 (stereo not drawn)	-5	-2	0	1	1	-1
